Laboratory results as given in publication PMC10731006 (Heliyon, 2023).
Converted amounts (≈) assume the structure as drawn. “Also recorded” adds a separate entry of the source.

Experiments:
[1] = system: breast cancer (MCF7) cells; assay: MTT cytotoxicity assay, MCF7; assay type: cell-based, human; details: for IC50: Homo sapiens, MCF7, 96 h, read-out: IC50 MCF-7; for SI MCF-7 (selectivity index): IC50 in HDF / IC50 in MCF-7, 96 h
How it was run: (§1)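 Cells were grown in RPMI 1640 with 10% FCS, 2 mM L-glutamine and 1% penicillin-streptomycin at 37 °C under 5% CO2. They were seeded at 1 × 10^4 cells/ml, left overnight to adhere, and exposed 96 h to test compound diluted in medium (six final levels, 1–600), with DMSO-matched and cisplatin controls. MTT at 5 mg/ml was added for 4 h, formazan dissolved in DMSO, and A540 read, in triplicate. IC50 was fitted from the data. SI = IC50 in HDF / IC50 in this line.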

B. subtilis (ATCC 6633) [2] = assay: Agar diffusion test, B. subtilis; assay type: cell-based; details: Bacillus subtilis, ATCC6633, read-out: Zone of inhibition BS
[3] = system: human dermal fibroblast (HDF, human dermal cell line); assay: MTT cytotoxicity assay, normal cells; assay type: cell-based; details: Homo sapiens, Fibroblast, 96 h, read-out: IC50 HDF
How it was run: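 Human dermal fibroblasts were maintained in DMEM with 10% FCS, 2 mM L-glutamine and 1% penicillin-streptomycin (37 °C, 5% CO2). They were seeded at 1 × 10^4 cells/ml, allowed to adhere overnight, then treated 96 h with serially diluted test compound (six final levels, 1–600) beside DMSO-matched vehicle and cisplatin controls. Then MTT 5 mg/ml was added for 4 h, formazan taken up in DMSO, and absorbance read at 540 nm, in triplicate. IC50 was fitted.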

B. subtilis (ATCC 6633) [4] = assay: Micro-broth dilution assay; assay type: cell-based; details: Bacillus subtilis, ATCC6633, read-out: MIC BS
[5] = system: cancer cell lines (U87, MCF-7 and A549) compared to normal cells (HDF); assay: MTT cytotoxicity, cancer cell lines compared to normal cells; assay type: cell-based, human; details: 96 h treatment
How it was run: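 A549 and MCF7 grown in RPMI 1640, HDF and U87 in DMEM, each with 10% FCS, 2 mM L-glutamine, 1% pen-strep, 37 °C, 5% CO2. Cells at 1 × 10^4 cells/ml were adhered overnight, then exposed 96 h to test compound (final 1–600 […] in medium). Controls were blank, untreated, DMSO-matched and cisplatin (1–100 μM/mL). MTT 5 mg/ml for 4 h; DMSO-solubilised formazan read at 540 nm, triplicate. IC50 from curve fitting; selectivity index = HDF IC50 / cancer-line IC50.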

[6] = system: Bacillus cereus (ATCC 11778); assay: Agar diffusion test, B. cereus; assay type: cell-based; details: ATCC11778, read-out: Zone of inhibition BC
[7] = system: Pseudomonas aeruginosa (ATCC 13048); assay: Micro-broth dilution assay; assay type: cell-based; details: ATCC13048, read-out: MIC PA
[8] = system: Gram-positive and Gram-negative bacterial test strains; assay: Antibacterial activity, whole panel of test strains; assay type: cell-based
How it was run: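 Disc diffusion followed CLSI (2012). Test compound at 10, 50 and 100 μg/disc was loaded on 6-mm blank filter discs laid on Mueller Hinton agar seeded at 10^6 cells/ml. Strains were S. aureus ATCC 10145, B. cereus ATCC 11778, B. subtilis ATCC 6633, P. aeruginosa ATCC 13048 and E. coli ATCC 25922. Inhibition zones were recorded.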

[9] = system: Bacillus cereus (ATCC 11778); assay: Micro-broth dilution assay; assay type: cell-based; details: ATCC11778, read-out: MIC BC
[10] = DPPH radical scavenging assay
[11] = system: non-small cell lung cancer (A549) cells; assay: MTT cytotoxicity assay, A549; assay type: cell-based, human; details: for IC50: Homo sapiens, A549, 96 h, read-out: IC50 A549; for SI A549 (selectivity index): IC50 in HDF / IC50 in A549, 96 h
How it was run: as §1

[12] = system: Staphylococcus aureus (ATCC 10145); assay: Micro-broth dilution assay; assay type: cell-based; details: ATCC10145, read-out: MIC SA
[13] = system: Escherichia coli (ATCC 25922); assay: Micro-broth dilution assay; assay type: cell-based; details: ATCC25922, read-out: MIC EC
[14] = ABTS radical scavenging assay
[15] = system: glioblastoma (U-87 MG) cells; assay: MTT cytotoxicity assay, U-87 MG; assay type: cell-based, human; details: for IC50: Homo sapiens, U-87 MG, 96 h, read-out: IC50 U87; for SI U87 (selectivity index): IC50 in HDF / IC50 in U87, 96 h
How it was run: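 U-87 MG cells were cultured in DMEM with 10% FCS, 2 mM L-glutamine and 1% penicillin-streptomycin at 37 °C, 5% CO2. Seeding was 1 × 10^4 cells/ml; after overnight adherence, test compound diluted in medium (six final levels, 1–600) was applied for 96 h alongside DMSO-matched and cisplatin controls. Read-out: MTT 5 mg/ml for 4 h, DMSO solubilisation, A540, in triplicate, IC50 fitted. SI = IC50 in HDF / IC50 in U87.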

[16] = system: Pseudomonas aeruginosa (ATCC 13048); assay: Agar diffusion test, P. aeruginosa; assay type: cell-based; details: ATCC13048, read-out: Zone of inhibition PA
[17] = system: Escherichia coli (ATCC 25922); assay: Agar diffusion test, E. coli; assay type: cell-based; details: ATCC25922, read-out: Zone of inhibition EC

In the case of `COC(=O)c1cn(C2CC2)c2cc(N3CCN(C(=O)c4c(C)nnn4Cc4ccc(F)cc4)CC3)c(F)cc2c1=O` [Compound 6a, methyl 7-(4-(1-(4-fluorobenzyl)-4-methyl-1H-1,2,3-triazole-5-carbonyl)piperazin-1-yl)-1-cyclopropyl-6-fluoro-4-oxo-1,4-dihydroquinoline-3-carboxylate], the IC50 [1] is reported as 112 ± 10.1 µM, the “SI MCF-7 (selectivity index)” value [1] is reported as 4.5 and the zone of inhibition at 100 µg/disc (B. subtilis (ATCC 6633) [2]) is reported as 11.3 ± 1.2 mm. It also gave a zone of inhibition at 300 µg/disc (B. subtilis (ATCC 6633) [2]) of 13.1 ± 0.6 mm, a zone of inhibition at 500 µg/disc (B. subtilis (ATCC 6633) [2]) of 14.6 ± 0.7 mm and an IC50 [3] of 504 ± 19.9 µM. For the same molecule, the MIC (B. subtilis (ATCC 6633) [4]) was 500 µg/mL (≈ 889 µM), the “cytotoxic / anti-proliferative activity in words” value [5] was “remarkable anti-proliferative activity against all three cell-lines; also recorded: significant cytotoxic activity against all cancer cell lines” and the zone of inhibition at 100 µg/disc [6] was 12.7 ± 0.6 mm. The zone of inhibition at 300 µg/disc [6] was 14.6 ± 0.3 mm, the zone of inhibition at 500 µg/disc [6] was 15.3 ± 0.3 mm and the MIC [7] was greater than 500 µg/mL. For the same molecule, the “antibacterial activity in words” value [8] was “bioactivity against Gram-positive bacterial test strains”, the MIC [9] was 500 µg/mL (≈ 889 µM) and the “IC50 ± SD, DPPH” value [10] was 32.6 ± 2.9 µg/mL (≈ 57.9 µM). The “% inhibition ±SD, DPPH” value ([10]; 5 μg/ml) was 27.04 ± 0.2%, the “% inhibition ±SD, DPPH” value ([10]; 10 μg/ml) was 40.2 ± 0.4% and the “% inhibition ±SD, DPPH” value ([10]; 25 μg/ml) was 47.2 ± 1.0%. The “% inhibition ±SD, DPPH” value ([10]; 50 μg/ml) was 53.2 ± 0.9%, the “% inhibition ±SD, DPPH” value ([10]; 100 μg/ml) was 63.3 ± 0.8% and the IC50 [11] was 139 ± 9.3 µM. For the same molecule, the “SI A549 (selectivity index)” value [11] was 3.6, the MIC [12] was greater than 500 µg/mL and the MIC [13] was greater than 500 µg/mL. The “IC50 ± SD, ABTS” value [14] was 17.8 ± 1.1 µg/mL (≈ 31.6 µM), the “% inhibition ±SD, ABTS” value ([14]; 5 μg/ml) was 22.7 ± 0.2% and the “% inhibition ±SD, ABTS” value ([14]; 10 μg/ml) was 48.7 ± 0.5%. The “% inhibition ±SD, ABTS” value ([14]; 25 μg/ml) was 53.5 ± 0.3%, the “% inhibition ±SD, ABTS” value ([14]; 50 μg/ml) was 71.1 ± 1.0% and the “% inhibition ±SD, ABTS” value ([14]; 100 μg/ml) was 75.5 ± 0.5%. For the same molecule, the IC50 [15] was 34.6 ± 7.8 µM and the “SI U87 (selectivity index)” value [15] was 14.6.

In the case of `COC(=O)c1cn(C2CC2)c2cc(N3CCN(C(=O)c4c(C)nnn4Cc4cccc(F)c4)CC3)c(F)cc2c1=O` [Compound 6b, methyl 7-(4-(1-(3-fluorobenzyl)-4-methyl-1H-1,2,3-triazole-5-carbonyl)piperazin-1-yl)-1-cyclopropyl-6-fluoro-4-oxo-1,4-dihydroquinoline-3-carboxylate], the IC50 [1] is reported as 10.6 ± 2.3 µM, the “SI MCF-7 (selectivity index)” value [1] is reported as 16.1 and the IC50 [3] is reported as 171 ± 8.1 µM. It also gave a zone of inhibition at 100 µg/disc [16] of 12.3 ± 0.7 mm, a zone of inhibition at 300 µg/disc [16] of 13.6 ± 0.6 mm and a zone of inhibition at 500 µg/disc [16] of 15.3 ± 0.3 mm. It also gave an MIC (B. subtilis (ATCC 6633) [4]) greater than 500 µg/mL, a zone of inhibition at 100 µg/disc [17] of 10.6 ± 1.2 mm and a zone of inhibition at 300 µg/disc [17] of 13.3 ± 1.5 mm. The zone of inhibition at 500 µg/disc [17] was 14.7 ± 0.6 mm, the “cytotoxic / anti-proliferative activity in words” value [5] was “remarkable anti-proliferative activity against all three cell-lines; also recorded: significant cytotoxic activity against all cancer cell lines” and the MIC [7] was 500 µg/mL (≈ 889 µM). For the same molecule, the “antibacterial activity in words” value [8] was “activity against Gram-negative ones without inhibiting the Gram-positive test strains”, the MIC [9] was greater than 500 µg/mL and the “IC50 ± SD, DPPH” value [10] was 32.4 ± 1.1 µg/mL (≈ 57.6 µM). For the same molecule, the “% inhibition ±SD, DPPH” value ([10]; 10 μg/ml) was 18.9 ± 0.3%, the “% inhibition ±SD, DPPH” value ([10]; 25 μg/ml) was 40.6 ± 0.9% and the “% inhibition ±SD, DPPH” value ([10]; 50 μg/ml) was 58.5 ± 0.6%. The “% inhibition ±SD, DPPH” value ([10]; 100 μg/ml) was 84.1 ± 0.2%, the IC50 [11] was 29.4 ± 6.2 µM and the “SI A549 (selectivity index)” value [11] was 5.8. The MIC [12] was greater than 500 µg/mL, the MIC [13] was 500 µg/mL (≈ 889 µM) and the “IC50 ± SD, ABTS” value [14] was 35.3 ± 1.6 µg/mL (≈ 62.7 µM). The “% inhibition ±SD, ABTS” value ([14]; 5 μg/ml) was 11.8 ± 0.5%, the “% inhibition ±SD, ABTS” value ([14]; 10 μg/ml) was 28.3 ± 0.4% and the “% inhibition ±SD, ABTS” value ([14]; 25 μg/ml) was 43.4 ± 0.3%. The “% inhibition ±SD, ABTS” value ([14]; 50 μg/ml) was 53.9 ± 0.8%, the “% inhibition ±SD, ABTS” value ([14]; 100 μg/ml) was 72.9 ± 0.5% and the IC50 [15] was 1.2 ± 0.8 µM. For the same molecule, the “SI U87 (selectivity index)” value [15] was 142.3.
